Source: PubChem BioAssay (The Scripps Research Institute Molecular Screening Center)
M5 PAM: positive allosteric modulators of human muscarinic M5 receptor. P08912. CHO-K1 hM5, Fluo-8 calcium, ACh EC20 PAM; 0% = ACh EC20, 100% = ACh EC100. activation, % at 3 µM. 360,000 tested, 0.3% active. AID 624038;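 active means activation above the run cutoff, the mean activation of all test compounds plus 3 SD, cut at about 18% in these data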
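system = human M5 receptor in CHO-K1 cells | reagent = EC20 acetylcholine as agonist stimulus | compound dosing = single-point, 3 µM nominal | incubation = Fluo-8 loading 80 min at 37 °C plus 30 min room temperature | detection = Fluo-8 calcium dye fluorescence, kinetic read | benchmarks = low control EC20 acetylcholine (0%), high control EC100 acetylcholine (100%)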
CHRM5 agonist: agonists of human muscarinic M5 receptor (CHRM5); P08912; CHO-K1 hM5 cells, Fluo-8 calcium fluorescence; 0% DMSO wells, 100% maximal acetylcholine response; activation, % at 3 µM; 360,000 tested, 0.19% active; AID 624037;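 active means activation above the run's mean over test compounds plus 3 SD, cut at about 23% in these data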;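 further: signal is peak over basal fluorescence ratio across the kinetic read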
CHRM4 agonist: CHRM4 agonism in calcium assay; CHO-K1 hM4/Gqi5, Fluo-8 calcium fluorescence; vehicle 0%, full acetylcholine response 100%; AID 624127; 360,000 tested, 0.14% active; activation, % at 3 µM; P08173;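 active means activation above the run mean over all test wells plus 3 SD, cut at about 32% in these data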;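 further: peak over basal fluorescence ratio per well then scaled between controls; 0% = DMSO wells and 100% = acetylcholine at EC100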
Target sequence (P08173 whole entry, looked up): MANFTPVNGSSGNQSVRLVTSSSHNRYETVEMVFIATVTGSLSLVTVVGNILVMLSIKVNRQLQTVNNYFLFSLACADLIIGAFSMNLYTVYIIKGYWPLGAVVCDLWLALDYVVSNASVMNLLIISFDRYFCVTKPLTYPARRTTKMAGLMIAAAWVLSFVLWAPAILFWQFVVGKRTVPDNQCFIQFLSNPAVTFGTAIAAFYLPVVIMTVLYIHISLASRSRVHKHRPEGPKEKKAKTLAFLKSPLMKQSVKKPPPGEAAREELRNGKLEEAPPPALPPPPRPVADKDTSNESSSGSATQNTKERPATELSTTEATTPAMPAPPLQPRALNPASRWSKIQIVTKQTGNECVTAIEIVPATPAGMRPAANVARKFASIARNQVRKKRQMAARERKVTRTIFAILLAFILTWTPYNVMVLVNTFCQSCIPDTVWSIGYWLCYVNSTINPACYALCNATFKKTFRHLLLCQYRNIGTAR
M4 PAM: positive allosteric modulators of human muscarinic M4 receptor; P08173; CHO-K1 hM4/Gqi5, Fluo-8 calcium fluorescence, ACh EC20; 0% = ACh EC20, 100% = maximal ACh; activation, % at 3 µM; 360,000 tested, 0.4% active;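 active means activation above its plate's cutoff, the mean activation of sample wells plus 3 SD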
CHRM5 antagonist: CHRM5 antagonism in calcium assay. P08912. CHO-hM5 cells, Fluo-8 calcium fluorescence, ACh EC80. inhibition, % at 3 µM. 360,000 tested, 0.59% active;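 active means inhibition above a per-plate cutoff, the mean of that plate's test compounds plus 3 SD, cut at about 27% in these data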;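 further: 0% = acetylcholine EC80 with DMSO and 100% = DMSO without agonist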
CHRM4 antagonist: antagonists of human muscarinic M4 receptor (CHRM4); P08173; CHO-hM4 cells, ACh EC80, Fluo-8 calcium fluorescence; inhibition, % at 3 µM; 360,000 tested, 0.73% active; AID 624125;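 active means inhibition above its plate's cutoff, the mean inhibition of sample wells plus 3 SD, cut at about 27% in these data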;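 further: 0% = acetylcholine EC80 with DMSO and 100% = DMSO without agonist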
Starred values were filed as active, the others as inactive. Sampled rows, rich in hits. Any-hit rate of the full collection: about 1.8%.

What do the screens show for `CSc1ncccc1C(=O)OCC(=O)NCCCc1ccccc1`?
M5 PAM: -1; CHRM5 agonist: 0; CHRM4 agonist: 1; M4 PAM: 2; CHRM5 antagonist: -1; CHRM4 antagonist: -2

How did CN(C)c1ccc(/C=C/C(=O)c2cccnc2)cc1 do in these assays?
M5 PAM: -28; CHRM5 agonist: 107*; CHRM4 agonist: 39*; M4 PAM: -15; CHRM5 antagonist: 26; CHRM4 antagonist: 16

How did CC(C)C[C@H](NC(=O)c1nc[nH]c1C(=O)NCCCCCNC(=O)OC(C)(C)C)C(=O)OC(C)(C)C do in these assays?
M5 PAM: -21; CHRM5 agonist: -6; CHRM4 agonist: 4; M4 PAM: -14; CHRM5 antagonist: -3; CHRM4 antagonist: 50*

What do the screens show for `C=CCNc1nc(Nc2ccc(OC)cc2)nc(OC)n1`?
M5 PAM: 18*; CHRM5 agonist: -14; CHRM4 agonist: -1; M4 PAM: 7; CHRM5 antagonist: -4; CHRM4 antagonist: 10

Results for CCOC(=O)CC(=O)CSc1nc2ccc(OC)cc2cc1C ?
M5 PAM: -2; CHRM5 agonist: -5; CHRM4 agonist: 1; M4 PAM: -2; CHRM5 antagonist: -14; CHRM4 antagonist: -2

How did O=C(O)c1ccc(CSc2nnc(COc3ccccc3)o2)cc1 do in these assays?
M5 PAM: -10; CHRM5 agonist: 4; CHRM4 agonist: 10; M4 PAM: -2; CHRM5 antagonist: 17; CHRM4 antagonist: 6

Results for O=C(Nc1cccc(C(F)(F)F)c1)C1CCN(S(=O)(=O)c2ccc(N3CCCC3=O)cc2)CC1 ?
M5 PAM: -14; CHRM5 agonist: 2; CHRM4 agonist: 17; M4 PAM: -7; CHRM5 antagonist: 37*; CHRM4 antagonist: 22

What do the screens show for `Cc1ccc(NC(=O)c2ccc3c(c2)[nH]c(=O)n3C(C)C)cc1`?
M5 PAM: -16; CHRM5 agonist: -1; CHRM4 agonist: 5; M4 PAM: -9; CHRM5 antagonist: 28*; CHRM4 antagonist: 1

What do the screens show for `O=C(NCc1ccco1)c1ccc(CS(=O)c2ccccc2Cl)o1` (stereo not given)?
M5 PAM: -7; CHRM5 agonist: 0; CHRM4 agonist: 3; M4 PAM: 5; CHRM5 antagonist: 7; CHRM4 antagonist: -21

How did CCCCc1nc2sc3c(=O)n(N)cnc3c2c2c1CCCC2 do in these assays?
M5 PAM: 6; CHRM5 agonist: -3; CHRM4 agonist: 1; M4 PAM: -6; CHRM5 antagonist: -6; CHRM4 antagonist: 2

What do the screens show for `O=C(Nc1ccc(Cl)cc1)Nc1csc([N+](=O)[O-])c1`?
M5 PAM: -33; CHRM5 agonist: 6; CHRM4 agonist: 11; M4 PAM: -6; CHRM5 antagonist: 37*; CHRM4 antagonist: 7

Results for CCCC(=O)NC(=S)Nc1ccc(S(=O)(=O)Nc2ccc(OCC)cc2)cc1 ?
M5 PAM: 3; CHRM5 agonist: 25*; CHRM4 agonist: 17; M4 PAM: 7; CHRM5 antagonist: 6; CHRM4 antagonist: -3

What do the screens show for `Cc1ccc(-c2csc(N/N=C/c3ccco3)n2)cc1`?
M5 PAM: -7; CHRM5 agonist: 4; CHRM4 agonist: 0; M4 PAM: 9; CHRM5 antagonist: 9; CHRM4 antagonist: -1

Results for O=S(=O)(c1ccccc1F)N1CCN(CCc2ccccc2)CC1 ?
M5 PAM: -4; CHRM5 agonist: -3; CHRM4 agonist: -2; M4 PAM: -18; CHRM5 antagonist: -4; CHRM4 antagonist: 101*

What do the screens show for `COc1ccc(C(=O)O/N=C/c2ccc(S(=O)(=O)c3ccc(Cl)cc3)nc2)cc1`?
M5 PAM: 4; CHRM5 agonist: 1; CHRM4 agonist: 0; M4 PAM: 16; CHRM5 antagonist: 4; CHRM4 antagonist: 5

Results for CCCN(CCC)Cc1c(C(=O)N/N=C/c2ccoc2)nnn1-c1nonc1N ?
M5 PAM: 6; CHRM5 agonist: -2; CHRM4 agonist: 1; M4 PAM: 0; CHRM5 antagonist: 3; CHRM4 antagonist: 2

How did Cc1ccc(SC(=O)c2c([N+](=O)[O-])c(C)nn2C)cc1 do in these assays?
M5 PAM: -30; CHRM5 agonist: -19; CHRM4 agonist: -1; M4 PAM: -15; CHRM5 antagonist: 17; CHRM4 antagonist: 57*

How did Cc1ccc(N2C(=O)Nc3ccccc3C2(O)C(=O)NCCCOC(C)C)cc1C (stereo not given) do in these assays?
M5 PAM: 3; CHRM5 agonist: -2; CHRM4 agonist: 3; M4 PAM: 5; CHRM5 antagonist: -7; CHRM4 antagonist: 1

What do the screens show for `NCCc1nnc(SCc2ccc(F)cc2)o1`?
M5 PAM: 3; CHRM5 agonist: -7; CHRM4 agonist: 0; M4 PAM: 1; CHRM5 antagonist: -3; CHRM4 antagonist: -2

How did COc1ccc(-c2nc3c(Br)c(N)c(Br)cc3o2)cc1 do in these assays?
M5 PAM: 10; CHRM5 agonist: -2; CHRM4 agonist: 1; M4 PAM: 29*; CHRM5 antagonist: -1; CHRM4 antagonist: 27*

Results for CC(CCc1ccc(O)cc1)N1CCC(Oc2ccc(C(=O)N3CCCC3)cc2)CC1 (stereo not given) ?
M5 PAM: -14; CHRM5 agonist: -7; CHRM4 agonist: 0; M4 PAM: -15; CHRM5 antagonist: 13; CHRM4 antagonist: 20

Results for NC(=O)NC(=O)COC(=O)CC12CC3CC(CC(C3)C1)C2 ?
M5 PAM: 20*; CHRM5 agonist: 1; CHRM4 agonist: 2; M4 PAM: 10; CHRM5 antagonist: -8; CHRM4 antagonist: -1

How did C=CCNC(=O)Nc1ccc(Cl)cn1 do in these assays?
M5 PAM: 1; CHRM5 agonist: 0; CHRM4 agonist: 0; M4 PAM: 21*; CHRM5 antagonist: -1; CHRM4 antagonist: -5

How did CCC(OC(=O)c1ccco1)C(=O)NCc1ccc2c(c1)OCO2 (stereo not given) do in these assays?
M5 PAM: -2; CHRM5 agonist: -1; CHRM4 agonist: 2; M4 PAM: 19*; CHRM5 antagonist: 3; CHRM4 antagonist: -26

How did O=C(Nc1cccc(Cl)c1)c1csc([C@H]2C[C@H](O)[C@@H](CO)O2)n1 do in these assays?
M5 PAM: 2; CHRM5 agonist: 2; CHRM4 agonist: 2; M4 PAM: -4; CHRM5 antagonist: 3; CHRM4 antagonist: 5

What do the screens show for `COc1ccccc1-[n+]1c(C)cc(/C=C2\Sc3ccccc3N2C)cc1C`?
M5 PAM: -29; CHRM5 agonist: 14; CHRM4 agonist: 16; M4 PAM: -40; CHRM5 antagonist: 53*; CHRM4 antagonist: 40*

What do the screens show for `Cc1ccccc1N(CC(=O)N1CCc2ccccc2C1)S(C)(=O)=O`?
M5 PAM: 9; CHRM5 agonist: -6; CHRM4 agonist: 1; M4 PAM: 2; CHRM5 antagonist: 1; CHRM4 antagonist: -2
